From ChEMBL document CHEMBL4334452, “Monosaccharide Analogues of Anticancer Peptide R-Lycosin-I: Role of Monosaccharide Conjugation in Complexation and the Potential of Lung Cancer Targeting and Therapy” (J Med Chem, 2019)
Calls of active or inactive are those of the source. The rule behind the calls is not given here. *1 amine or outer side, *2 acyl side, *3 side chain or, on linkers, in order; H or OH if unused. Where a SMILES comes first, the peptide text is derived from it. The star is where a group is joined. NH(CH2)3O(βDGlc) = OC[C@H]1O[C@@H](OCCCN*)[C@H](O)[C@@H](O)[C@@H]1O; Glutaryl = O=C(CCCC(=O)[*:2])[*:1]

Tests used:
[1] = molecular target: T1, Solute carrier family 2, facilitated glucose transporter member 1 (Homo sapiens) (UniProt P11166); test: Binding affinity to GLUT1 in human A549 cells assessed as cytotoxicity by measuring reduction in cell viability at 40 umol/L measured up to 24 hrs in presence of 10% serum by CCK8 assay; format: cell-based
T1 sequence (whole entry): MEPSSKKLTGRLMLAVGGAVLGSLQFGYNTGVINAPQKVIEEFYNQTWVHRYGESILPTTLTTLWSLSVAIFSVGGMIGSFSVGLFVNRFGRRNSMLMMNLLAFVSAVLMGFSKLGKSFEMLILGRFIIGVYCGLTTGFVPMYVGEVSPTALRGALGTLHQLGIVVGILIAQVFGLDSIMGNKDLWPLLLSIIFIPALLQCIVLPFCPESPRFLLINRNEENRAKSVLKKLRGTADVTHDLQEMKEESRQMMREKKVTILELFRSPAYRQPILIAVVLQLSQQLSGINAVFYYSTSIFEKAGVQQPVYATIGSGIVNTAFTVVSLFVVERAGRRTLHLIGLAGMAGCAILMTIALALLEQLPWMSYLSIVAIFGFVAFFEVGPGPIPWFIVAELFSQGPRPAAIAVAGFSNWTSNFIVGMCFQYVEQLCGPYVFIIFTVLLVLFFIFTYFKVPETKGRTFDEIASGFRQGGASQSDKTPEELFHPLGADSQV

[2] = molecular target: T1, Solute carrier family 2, facilitated glucose transporter member 1 (Homo sapiens); test: Binding affinity to GLUT1 in human A549 cells assessed as cytotoxicity by measuring reduction in cell viability at 12.5 uM measured after 2 hrs in presence of GLUT1 inhibitor STF-31 by CCK8 assay; format: cell-based
How it was run: (§1)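 A549 cells at 2×10^3/well, grown overnight, then preincubated 4 h in F12K/10% FBS with or without STF-31 (1 µM final). […] Incubated a further 2 h at 37 °C; viability by CCK-8.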

[3] = molecular target: T1, Solute carrier family 2, facilitated glucose transporter member 1 (Homo sapiens); test: Binding affinity to GLUT1 in human A549 cells assessed as cytotoxicity by measuring reduction in cell viability at 12.5 uM measured after 2 hrs in absence of GLUT1 inhibitor STF-31 by CCK8 assay; format: cell-based; how it was run: as §1
[4] = Toxicity in Balb/c nu/nu mouse xenografted with human A549 cells expressing luciferase gene assessed as effect on heart at 9 mg/kg, ip administered every 2 days for seven times measured on day 14 by H and E staining based assay; format: organism-based; conditions: in vivo, 48 h
How it was run: (§2)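 Male BALB/c nu/nu mice bearing subcutaneous A549-luciferase xenografts received 9 mg/kg peptide i.p. (200 µL) every other day for seven doses, with a PBS control group of five. Heart, liver and kidney were fixed in 10% paraformaldehyde, sectioned and stained with H&E for histology.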

[5] = Drug uptake in tumor of Balb/c nu/nu mouse xenografted with human A549 cells expressing luciferase gene at 9 mg/kg, ip measured after 6 hrs by fluorescence assay; format: ADME, organism-based, Neoplasm; conditions: in vivo
A549 [6] = test: Antitumor activity against human A549 cells expressing luciferase gene xenografted in Balb/c nu/nu mouse assessed as increase in apoptotic cells at 9 mg/kg, ip administered every 2 days for seven times measured on day 14 by TUNEL assay; format: functional, organism-based
How it was run: (§3)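 Male BALB/c nu/nu mice, 4-6 weeks old, carrying subcutaneous A549-luciferase xenografts in the right back. Dosing started when tumors reached 100-200 mm³ (day 0), five per group. Peptide was given at 9 mg/kg i.p. in 200 µL every other day for 7 doses; PBS served as control. Bioluminescent imaging on day 14; tumor size and body weight tracked. Tumors fixed in paraformaldehyde, paraffin-sectioned, TUNEL-stained.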

[7] = Toxicity in Balb/c nu/nu mouse xenografted with human A549 cells expressing luciferase gene assessed as effect on kidney at 9 mg/kg, ip administered every 2 days for seven times measured on day 14 by H and E staining based assay; format: organism-based; conditions: in vivo, 48 h; how it was run: as §2
[8] = Stability of the compound in serum (unknown origin) measured up to 48 hrs; format: ADME, cell-free
[9] = molecular target: T1, Solute carrier family 2, facilitated glucose transporter member 1 (Homo sapiens); test: Binding affinity to GLUT1 in human A549 cells assessed as cytotoxicity by measuring cell viability at 12.5 uM measured after 2 hrs in absence of GLUT1 inhibitor STF-31 by CCK8 assay relative to control; format: cell-based; how it was run: as §1
[10] = molecular target: T1, Solute carrier family 2, facilitated glucose transporter member 1 (Homo sapiens); test: Binding affinity to GLUT1 in human A549 cells assessed as cytotoxicity by measuring cell viability at 12.5 uM measured after 2 hrs in presence of GLUT1 inhibitor STF-31 by CCK8 assay relative to control; format: cell-based; how it was run: as §1
[11] = molecular target: T1, Solute carrier family 2, facilitated glucose transporter member 1 (Homo sapiens); test: Binding affinity to GLUT1 in human A549 cells assessed as cytotoxicity by measuring reduction in cell viability at 40 umol/L measured up to 48 hrs in presence of 10% serum by CCK8 assay relative to control; format: cell-based
HEK-293T = test: Cytotoxicity against HEK293T cells at 12.5 uM measured after 2 hrs by LDH release assay; format: cell-based; conditions: human
A549 [12] = test: Cytotoxicity against GLUT1 knockout out human A549 cells assessed as reduction in cell viability measured after 24 hrs by CCK8 assay; format: functional, cell-based; conditions: A549, 24 h
How it was run: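 A549 cells with GLUT1 knocked down by RNAi oligos, about 50% knockdown versus control oligos. Cells treated with a concentration series, read by 24-h serum-free CCK-8 viability, and an IC50 derived from the dose-response curve.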

[13] = Drug uptake in GLUT1 knockout out human A549 cells at 12.5 uM measured after 2 hrs using FITC-labelled compound by fluorescence assay; format: ADME, cell-based; conditions: a549, 2 h
How it was run: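 FITC-labelled peptide at 12.5 µM for 2 h, given to A549 cells and to A549 GLUT1-RNAi knockdown cells. Total and fluorescent cells counted by automated cell counter; n=3.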

[14] = Toxicity in Balb/c nu/nu mouse xenografted with human A549 cells expressing luciferase gene assessed as effect on liver at 9 mg/kg, ip administered every 2 days for seven times measured on day 14 by H and E staining based assay; format: organism-based; conditions: in vivo, 48 h; how it was run: as §2
A549 [15] = test: Antitumor activity against human A549 cells expressing luciferase gene xenografted in Balb/c nu/nu mouse assessed as reduction in tumor volume at 9 mg/kg, ip administered every 2 days for seven times measured on day 14 by bioluminescent imaging analysis; format: functional, organism-based; how it was run: as §3

Row | Drug uptake [5] | Stability [8] | Drug uptake [13] | SMILES | Activity [1] | Activity [2] | Activity [3] | Activity [4] | Activity (A549 [6]) | Activity [7] | Activity [9] [%] | Activity [10] [%] | Activity [11] [%] | Activity (HEK-293T) | IC50 (A549 [12]) [µM] | Activity [14] | Activity (A549 [15])
1 |  |  |  | CC[C@H](C)[C@H](NC(=O)[C@H](Cc1ccccc1)NC(=O)[C@H](CCCNC(=N)N)NC(=O)[C@H](C)NC(=O)[C@@H](NC(=O)[C@H](CO)NC(=O)[C@H](CCCNC(=N)N)NC(=O)[C@H](CCSC)NC(=O)[C@H](C)NC(=O)[C@H](CCCNC(=N)N)NC(=O)[C@H](Cc1ccccc1)NC(=O)[C@H](Cc1c[nH]c2ccccc12)NC(=O)CNC(=O)[C@@H](N)CCCNC(=N)N)[C@@H](C)CC)C(=O)N[C@@H](C)C(=O)N[C@@H](CCCNC(=N)N)C(=O)N[C@@H](CCC(=O)O)C(=O)N[C@@H](CCCNC(=N)N)C(=O)N[C@@H](CC(C)C)C(=O)N[C@@H](CCCNC(=N)N)C(=O)N[C@@H](CCC(=O)O)C(=O)N[C@@H](Cc1cnc[nH]1)C(=O)N[C@@H](CC(C)C)C(=O)O (H-RGWFRAMRSIARFIARERLREHL-OH) | inactive | Active | Active |  |  |  |  |  |  |  |  |  | 
2 | Active | Stable | Not Active | CC[C@H](C)[C@H](NC(=O)[C@H](Cc1ccccc1)NC(=O)[C@H](CCCNC(=N)N)NC(=O)[C@H](C)NC(=O)[C@@H](NC(=O)[C@H](CO)NC(=O)[C@H](CCCNC(=N)N)NC(=O)[C@H](CCSC)NC(=O)[C@H](C)NC(=O)[C@H](CCCNC(=N)N)NC(=O)[C@H](Cc1ccccc1)NC(=O)[C@H](Cc1c[nH]c2ccccc12)NC(=O)CNC(=O)[C@H](CCCNC(=N)N)NC(=O)CCCC(=O)NCCCO[C@@H]1O[C@H](CO)[C@@H](O)[C@H](O)[C@H]1O)[C@@H](C)CC)C(=O)N[C@@H](C)C(=O)N[C@@H](CCCNC(=N)N)C(=O)N[C@@H](CCC(=O)O)C(=O)N[C@@H](CCCNC(=N)N)C(=O)N[C@@H](CC(C)C)C(=O)N[C@@H](CCCNC(=N)N)C(=O)N[C@@H](CCC(=O)O)C(=O)N[C@@H](Cc1cnc[nH]1)C(=O)N[C@@H](CC(C)C)C(=O)O ({NH(CH2)3O(βDGlc)-Glutaryl}-RGWFRAMRSIARFIARERLREHL-OH) |  |  |  | Non-Toxic | Active | Non-Toxic | 54 | 40 | 80 | Non-Toxic | 13.4 | Non-Toxic | Active
